Paper PMC10651777 (Blood, 2022)

Columns and labels:
[1] = system: R/R AML and newly diagnosed patients with AML unfit for intensive chemotherapy; settings: ven monotherapy; cited from earlier work
[2] = Plasma pharmacokinetics at steady state; assay type: in vivo, human; settings: for Cmax: human, plasma, oral, Mean Cmax, steady state
Procedure, shortened: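 Patients with relapsed/refractory AML or secondary AML received venetoclax daily on days 1–28 (3–5-day ramp-up to 400, 600 or 800 mg) plus idasanutlin 150, 200 or 400 mg daily or 300 mg twice daily on days 1–5 of 28-day cycles. Noncompartmental analysis of venetoclax plasma concentration–time data; summary statistics of steady-state Cmax and trough. Data from 49 patients across 5 cohorts.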

MIC-1 = settings: day 5 of treatment, 100 mg daily for 5 days, PV; cited from earlier work
AML = settings: idasa monotherapy, cited from earlier work
[3] = system: Macrophage inhibitory cytokine-1 (MIC-1); assay: Serum MIC-1 ELISA; assay type: in vivo, human; settings: day 5; idasa 150 to 400 mg daily for 5 days
Procedure, shortened: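 Serum from patients with relapsed/refractory or secondary AML on venetoclax plus idasanutlin. Idasanutlin was given daily or twice daily on days 1–5 of 28-day cycles. MIC-1 was quantified by a human GDF-15 immunoassay kit (ELISA).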

[4] = Cohort B1.2.1, n = 5, ven 600 mg, idasa 150 mg

Compound | All-grade diarrhea rate [1] [%] | All-grade nausea rate [1] [%] | All-grade vomiting rate [1] [%] | CR/CRi rate (CRc) [1] [%] | Rate of grade ≥3 diarrhea [1] [%] | Rate of grade ≥3 nausea [1] [%] | Cmax [2, 4] [ng/mL] | Impact of the coadministration of idasa on ven pharmacokinetics ([2]; in vivo) | Pharmacokinetics of ven in this combination ([2]; vs historical ven monotherapy) | Plasma MIC-1 levels increase (MIC-1) [fold] | All-grade diarrhea rate (AML; 400-800 mg twice daily microprecipitated bulk powder) [%] | All-grade nausea rate (AML) [%] | All-grade vomiting rate (AML) [%] | CR/CRi/MLFS rate (antileukemic response) (AML) [%] | Rate of grade ≥3 diarrhea (AML) [%] | Rate of grade ≥3 nausea (AML) [%] | MIC-1 increases [3] | Cmax ([2]; 400 mg, Cohort B4, n = 8, ven 400 mg, idasa 400 mg) [ng/mL]
CC1(C)CCC(CN2CCN(c3ccc(C(=O)NS(=O)(=O)c4ccc(NCC5CCOCC5)c([N+](=O)[O-])c4)c(Oc4cnc5[nH]ccc5c4)c3)CC2)=C(c2ccc(Cl)cc2)C1 [ven, Venetoclax] | 56 | 59 | 41 | 19 | 6 | 6 | 1450 | no significant impact | comparable to ven monotherapy | – | – | – | – | – | – | – | – | –
COc1cc(C(=O)O)ccc1NC(=O)[C@@H]1N[C@@H](CC(C)(C)C)[C@](C#N)(c2ccc(Cl)cc2F)[C@H]1c1cccc(Cl)c1F [idasa, idasanutlin] | – | – | – | – | – | – | 3220 | – | – | 4.8 | 91.3 | 73.9 | 39.1 | 21 | 23.9 | 0 | 10- to 20 fold | 7110
